The target in one data set is T1, r3β-HSD1 (Rattus norvegicus, UniProt P22071).
T1 sequence (P22071 1-373): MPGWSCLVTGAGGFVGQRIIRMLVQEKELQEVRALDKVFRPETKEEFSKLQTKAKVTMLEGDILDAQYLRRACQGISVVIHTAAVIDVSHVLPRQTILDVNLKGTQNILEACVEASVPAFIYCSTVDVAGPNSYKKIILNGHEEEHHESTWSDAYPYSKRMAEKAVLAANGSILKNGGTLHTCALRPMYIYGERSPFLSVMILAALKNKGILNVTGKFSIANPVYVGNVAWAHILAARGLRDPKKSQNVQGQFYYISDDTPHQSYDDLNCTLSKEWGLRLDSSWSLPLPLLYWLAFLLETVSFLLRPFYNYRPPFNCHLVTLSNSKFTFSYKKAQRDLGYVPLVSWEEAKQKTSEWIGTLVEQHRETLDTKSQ
As to the kind of experiment: r3β-HSD1 activity, conversion of P5 to P4 in rat testicular microsome. It counts as biochemical. The following applies: for Residual r3β-HSD1 activity: 100 µM chemical, relative to DMSO control; for IC50: IC50, rat 3β-HSD1, testicular microsome, 0.2 µM P5, 0.2 mM NAD+, 30 min; for increase of inhibitory effect relative to CUR: r3β-HSD1; for Mode action: rat 3β-HSD1, vs. P5, mixed model and Lineweaver-Burk plot. The procedure, abridged: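 Testes came from 90-day male Sprague-Dawley rats. Microsomes were isolated from homogenate in 0.25 M sucrose PBS (pH 7.2) by spins at 700, 14,500 and twice 105,000 ×g. Reactions used 5 µg microsomal protein, 0.2 µM P5 and 0.2 mM NAD+ in PBS for 30 min. […] P4 by HPLC-MS/MS with T-d5 internal standard; n = 4.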

In another data set the test system is human KGN cells. As to the kind of experiment: P4 output in human KGN cells under basal and FSK-stimulated conditions. It is filed as cell-based. The following applies: basal condition, 24 h. An outline of the steps:
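KGN human granulosa-like cells grown in DMEM/F12 with 10% FBS and 1% antibiotics at 37 °C, 5% CO2. Seeded at 1 × 10^6 cells/well and treated for 24 h with 0, 10, 20 or 40 µM test compound, either without forskolin (basal) or with 10 µM forskolin. P4 in the medium was quantified by HPLC-MS/MS. n = 4; one-way ANOVA with Dunnett's test vs control.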

Another data set deals with T2, h3β-HSD2 (Homo sapiens, UniProt P26439).
T2 sequence (P26439 1-372): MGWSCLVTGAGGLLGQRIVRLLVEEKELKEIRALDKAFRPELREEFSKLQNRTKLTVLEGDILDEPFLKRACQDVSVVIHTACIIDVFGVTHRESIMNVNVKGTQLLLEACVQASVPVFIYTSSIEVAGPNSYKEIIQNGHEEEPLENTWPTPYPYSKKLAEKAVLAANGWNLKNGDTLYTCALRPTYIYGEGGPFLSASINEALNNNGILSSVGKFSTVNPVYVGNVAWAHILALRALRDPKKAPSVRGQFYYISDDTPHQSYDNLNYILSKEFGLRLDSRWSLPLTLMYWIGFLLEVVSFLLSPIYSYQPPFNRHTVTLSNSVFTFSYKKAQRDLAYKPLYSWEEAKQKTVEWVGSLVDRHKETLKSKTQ
The data set can be described thus: h3β-HSD2 activity, conversion of P5 to P4 in KGN cell homogenate. It is filed as biochemical. The note with it: for Residual h3β-HSD2 activity: 100 µM chemical, relative to DMSO control; for IC50: IC50, human 3β-HSD2, KGN cell homogenate, 0.2 µM P5, 0.2 mM NAD+, 30 min; for Mode action: human 3β-HSD2, vs. P5, mixed model and Lineweaver-Burk plot.

For data set [1] the following is noted: cited from earlier work.
For data set [2] the following is noted: ref GuideChem; cited from earlier work.
Another data set deals with human 11β-HSD1. The note with it: cited from earlier work.
The subject of the next data set is human 11β-HSD2. The following applies: cited from earlier work.
The subject of another data set is human 17β-HSD3. The following applies: cited from earlier work.

Each structure is given as a SMILES string. Where “and” joins values, the source holds several entries; their conditions need not be identical. Equal entries are not always repeated. Some results are limits rather than exact numbers.

As to `COc1cc(/C=C/C(O)=C/C(=O)/C=C/c2ccc(O)cc2)ccc1O` [DMC, demethoxycurcumin], at r3β-HSD1, the Ki is 2.18 µM, the “Residual r3β-HSD1 activity” value is < 20 % of the control, the IC50 was found to be 2.15 ± 0.27 µM and the “increase of inhibitory effect relative to CUR” value was 1 fold. Further, at r3β-HSD1, the Mode action result was “Mixed”. Also, the “lowest concentration that markedly decreased basal P4 output” value in the data set on human KGN cells amounted to 10 µM. Moreover, at h3β-HSD2, the Ki amounted to 3.85 µM, the “Residual h3β-HSD2 activity” value is < 25 % of the control, the IC50 stood at 3.27 ± 0.38 µM and the Mode action entry was “Mixed”. Also, the half-lives in data set [1] was 2 to 4 h.
Turning to `COc1cc(/C=C/C(=O)CC(=O)/C=C/c2ccc(O)c(OC)c2)ccc1O` [CUR, curcumin], the LogP in data set [2] is listed as 3.37. In the data set on human 11β-HSD1, the IC50 is ~10 µM and 10 to 15 µM. Also, in the data set with human 11β-HSD2, the IC50 was ~14.5 µM and 10 to 15 µM. On r3β-HSD1, the inhibition constant Ki is 4.21 µM, the “Residual r3β-HSD1 activity” value is given as < 20 % of the control, the IC50 is 4.06 ± 1.1 µM and the Mode action entry is listed as “Mixed”. Further, the “higher potency to inhibit r3β-HSD1 than h3β-HSD2” value on r3β-HSD1 (r3β-HSD1 vs h3β-HSD2) is recorded as “about 3 fold”. Further, the “lowest concentration that markedly decreased basal P4 output” value in the data set on human KGN cells worked out at 20 µM. Further, on h3β-HSD2, the “Residual h3β-HSD2 activity” value is < 25 % of the control and the Mode action result was “Mixed”. In data set [1], the “clearance from the body” value is reported as “rapid clearance”. Further, the IC50 in the data set on human 17β-HSD3 is ~67.3 µM and > 50 µM.
`COc1cc(CCC(O)CC(O)CCc2ccc(O)c(OC)c2)ccc1O` (stereo not shown) [OHC, octahydrocurcumin]: the “Residual h3β-HSD2 activity” value on h3β-HSD2 is ≥ 50 % of the control.
On to `COc1cc(CCC(=O)CC(=O)CCc2ccc(O)c(OC)c2)ccc1O` [THC, tetrahydrocurcumin], for which, in data set [2], the log partition coefficient (LogP) is on record as 3.691. Also, on r3β-HSD1, the “Residual r3β-HSD1 activity” value was “around 50 % of the control” and inhibition was half-maximal at 103 ± 11.6 µM (IC50). Also, at h3β-HSD2, the “Residual h3β-HSD2 activity” value is recorded as ≥ 50 % of the control and inhibition was half-maximal at 109 ± 19.2 µM (IC50).
For the molecule `O=C(/C=C/c1ccc(O)cc1)CC(=O)/C=C/c1ccc(O)cc1` [BDMC, bisdemethoxycurcumin], at r3β-HSD1, the Ki was 1.56 µM, the “Residual r3β-HSD1 activity” value is recorded as < 20 % of the control, the half-maximal inhibitory concentration (IC50) was determined as 1.22 ± 0.31 µM and the “increase of inhibitory effect relative to CUR” value was 2 fold. Besides, the Mode action entry on r3β-HSD1 is recorded as “Mixed”. Besides, the “lowest concentration that markedly decreased basal P4 output” value with human KGN cells is listed as 10 µM. For the same molecule, on h3β-HSD2, the Ki came out at 1.12 µM, the “Residual h3β-HSD2 activity” value is recorded as < 25 % of the control, the IC50 was 1.68 ± 0.39 µM and the Mode action entry is reported as “Competitive”. Besides, in data set [1], the half-lives was 2 to 4 h.
Take `CC(=O)[C@H]1CC[C@H]2[C@@H]3CC=C4C[C@@H](O)CC[C@]4(C)[C@H]3CC[C@]12C` [P5, pregnenolone]: the Km on r3β-HSD1 (read-out: apparent Km, substrate P5, r3β-HSD1, Michaelis-Menten kinetics) is 0.32 ± 0.1 µM; at h3β-HSD2 (read-out: apparent Km, substrate P5, h3β-HSD2, Michaelis-Menten kinetics), 3.08 ± 0.81 µM.

As usually defined, the Ki is the dissociation constant of the complex between target and ligand, obtained from inhibition or displacement. For orientation: IC50 means the concentration that inhibits the measured activity by half. By LogP is commonly meant a log measure of how a compound divides between an organic and an aqueous phase. Usually Km stands for the concentration of substrate that gives half-maximal velocity.

The values are drawn from paper PMC10187107 (Journal of Enzyme Inhibition and Medicinal Chemistry, 2023).
